In ChEMBL document CHEMBL5705906 (Nat Commun, 2017):
Calls of active or inactive are those of the source. The calls are words filed in the database; no cut-off is given here.

Tests used:
[1] = test system: Epidermal growth factor receptor (Homo sapiens), P00533 [UNDEFINED MUTATION]; conditions: PC-9, dose 10-1000 nM
[2] = test system: Epidermal growth factor receptor (Homo sapiens), P00533 [UNDEFINED MUTATION]; conditions: PC-9, dose 10-1000 nM; remark: listed apart in the source
[3] = test system: Epidermal growth factor receptor (Homo sapiens), P00533 [UNDEFINED MUTATION]; conditions: PC-9, dose 10-1000 nM; remark: listed apart in the source
[4] = test system: Epidermal growth factor receptor (Homo sapiens), P00533 [UNDEFINED MUTATION]; conditions: PC-9, dose 10-1000 nM; remark: listed apart in the source
BaF3 [5] = test: Inhibition of EGFR-C797S/T790M/L858R mutant expressed in mouse BaF3 cells assessed as inhibition of Akt phosphorylation at 10 to 1000 nM incubated for 6 hrs by Western blotting analysis; format: cell-based; conditions: dose 10-1000 nM
Method in brief: (§1)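 Ba/F3 cells expressing EGFR-L858R-series mutants treated with inhibitors for 6 h. SDS lysates quantified by BCA, run on SDS-PAGE and blotted to PVDF. Probed for phospho-EGFR (Tyr1068), total EGFR and downstream phospho-proteins.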

BaF3 [6] = test: Inhibition of EGFR-C797S/T790M/L858R mutant expressed in mouse BaF3 cells assessed as inhibition of ERK phosphorylation at 10 to 1000 nM incubated for 6 hrs by Western blotting analysis; format: cell-based; conditions: dose 10-1000 nM
Method in brief: as §1

BaF3 [7] = test: Inhibition of EGFR-C797S/T790M/L858R mutant in mouse BaF3 cells assessed as inhibition of EGFR phosphorylation at 10 to 1000 nM incubated for 6 hrs by Western blotting analysis; format: cell-based; conditions: dose 10-1000 nM
Method in brief: as §1

BaF3 [8] = test: Inhibition of EGFR-C797S/T790M/L858R mutant in mouse BaF3 cells assessed as inhibition of S6 phosphorylation at 10 to 1000 nM incubated for 6 hrs by Western blotting analysis; format: cell-based; conditions: dose 10-1000 nM
Method in brief: as §1

Sequence of Epidermal growth factor receptor (Homo sapiens), P00533 [UNDEFINED MUTATION] (P00533 whole entry, looked up, stated change not applied): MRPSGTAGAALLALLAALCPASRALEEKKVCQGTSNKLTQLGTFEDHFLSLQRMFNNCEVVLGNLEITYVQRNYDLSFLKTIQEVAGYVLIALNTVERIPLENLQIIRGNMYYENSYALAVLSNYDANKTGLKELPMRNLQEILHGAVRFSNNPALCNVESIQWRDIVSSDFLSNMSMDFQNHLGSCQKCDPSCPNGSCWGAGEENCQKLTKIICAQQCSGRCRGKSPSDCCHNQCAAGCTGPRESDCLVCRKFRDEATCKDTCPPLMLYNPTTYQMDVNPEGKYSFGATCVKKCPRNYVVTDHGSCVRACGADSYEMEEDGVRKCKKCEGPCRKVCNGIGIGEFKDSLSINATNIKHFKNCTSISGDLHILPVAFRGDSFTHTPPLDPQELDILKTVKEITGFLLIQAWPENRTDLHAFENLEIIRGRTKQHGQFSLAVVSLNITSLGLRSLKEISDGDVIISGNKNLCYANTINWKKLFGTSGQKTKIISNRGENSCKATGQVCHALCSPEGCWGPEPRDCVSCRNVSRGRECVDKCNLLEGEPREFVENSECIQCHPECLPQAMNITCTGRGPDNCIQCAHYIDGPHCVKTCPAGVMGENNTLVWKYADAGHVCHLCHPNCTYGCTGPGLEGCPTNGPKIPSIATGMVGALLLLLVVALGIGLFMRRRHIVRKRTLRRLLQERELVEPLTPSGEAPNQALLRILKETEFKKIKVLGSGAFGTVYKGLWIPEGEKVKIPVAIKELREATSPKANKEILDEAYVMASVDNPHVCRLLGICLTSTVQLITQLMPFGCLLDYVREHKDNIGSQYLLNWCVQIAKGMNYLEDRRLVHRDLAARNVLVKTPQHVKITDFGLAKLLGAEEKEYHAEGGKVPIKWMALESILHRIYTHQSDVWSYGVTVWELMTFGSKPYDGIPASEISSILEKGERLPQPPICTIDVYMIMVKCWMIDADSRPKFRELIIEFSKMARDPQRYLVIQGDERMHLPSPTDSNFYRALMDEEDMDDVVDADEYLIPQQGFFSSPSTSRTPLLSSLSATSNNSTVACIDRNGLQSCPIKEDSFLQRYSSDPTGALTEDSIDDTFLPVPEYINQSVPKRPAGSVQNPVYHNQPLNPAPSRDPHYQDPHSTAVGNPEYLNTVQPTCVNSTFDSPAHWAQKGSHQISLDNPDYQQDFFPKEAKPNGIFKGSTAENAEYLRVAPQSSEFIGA

Row | Compound | inhibition [1] | inhibition [2] | inhibition [3] | inhibition [4] | inhibition (BaF3 [5]) | inhibition (BaF3 [6]) | inhibition (BaF3 [7]) | inhibition (BaF3 [8])
1 | COc1cc(N2CCC(N)CC2)ccc1Nc1ncc(Cl)c(-c2c[nH]c3ccccc23)n1 | Active | Active | Active | Active |  |  |  | 
2 | COc1cc(N2CCC(N3CCN(C)CC3)CC2)ccc1Nc1ncc(Cl)c(Nc2ccccc2S(=O)(=O)C(C)C)n1 |  |  |  |  | inactive | inactive | inactive | inactive
